From PubChem BioAssay
VIM-2 inh: VIM-2 metallo-beta-lactamase inhibitors, primary screen, biochemical, epi-absorbance readout, Pseudomonas aeruginosa enzyme; purified VIM-2, nitrocefin hydrolysis, epi-absorbance fluorescence; inhibition, % at 5.6 µM; 290,000 compounds, 0.89% hits;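 active = inhibition above the mean of all tested compounds plus 3 SD, cutoff set per screening run, cut at about 7.5% in these data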;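 note: red hydrolysis product quenches plate fluorescence so inhibitors raise well fluorescence; 0% = enzyme with DMSO and 100% = DMSO without enzyme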
p-CIP stab down: p/CIP-EGFP fusion destabilizers, primary screen, fluorescence, F442A cells | 16 h | decrease of EGFP signal, % at 10 µM | 290,000 compounds, 0.01% hits | AID 1984, 2009 | Q05BA5;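 active = EGFP signal decrease of at least 30% at 10 µM or well 3 SD below plate mean, unless failing retest; inactive = the rest, including hits failing retest or dose response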
CTSL1 counter: Fasciola hepatica cathepsin L1 inhibitors, primary screen, counter-screen for PFM18AAP inhibitor project, biochemical, QFRET, fluorogenic peptide substrate | recombinant F. hepatica cathepsin L1, Z-Leu-Arg-MCA fluorescence | inhibition, % at 5.96 µM | 300,000 compounds, 0.49% hits;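 active = inhibition above the mean of all tested compounds plus 3 SD, set per screening campaign, cut at about 17% in these data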;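 note: 0% = plate median of test compound wells and 100% = 1 µM Z-Phe-Ala-diazomethylketone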
SUMO HTRF inh: inhibitors of in vitro SUMOylation cascade, primary screen, biochemical, HTRF, uHTS. 290,000 compounds, 0.36% hits. HTRF SUMOylation assay, SAE1/SAE2 + UBC9. SUMO-conjugating enzyme UBC9 (Homo sapiens), P63279. inhibition, % at 35 µM; in the data active = inhibition above about 50%, passing the limit was not always enough
T cell HTS: modulators of CD8 T cell-vesicle binding, primary screen, mouse 2C CD8+ T cells, flow cytometry; 2C CD8+ T cell-vesicle binding; stronger effect = lower value; response (vesicle binding), % at 7 µM; 330,000 compounds, 0.068% hits; AID 2052, 2009;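 active = response, share of CD8 T cells binding vesicles, and their 90th percentile fluorescence all below set limits, cut at about 80% in these data, passing the limit was not always enough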;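 note: values below 100% mean blocked vesicle binding to the CD8+ T cells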
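incubation = binding step 1.5 h, 37 °C, antibody labelling 20 min, ice | test system = 2C mouse CD8+ T cells | read-out basis = percent CD8+ FL2 mean versus row control | controls = Peptide-free naked vesicles (low) and QL9 vesicles with 0.7% DMSO vehicle (high) | detection = flow cytometry of vesicle-bound cells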
IMP-1 inh: IMP-1 metallo-beta-lactamase inhibitors, primary screen, biochemical, epi-absorbance readout, Pseudomonas aeruginosa enzyme. 290,000 compounds, 0.45% hits. purified IMP-1, nitrocefin hydrolysis, epi-absorbance fluorescence. AID 1556, 2009. metallo-beta-lactamase IMP-1 (Pseudomonas aeruginosa). inhibition, % at 5.6 µM;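 active = inhibition above the mean plus 3 SD of all compounds in the same screening run, cut at about 4.5% in these data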;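 note: 0% = IMP-1 with DMSO and 100% = DMSO wells lacking enzyme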
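system = purified recombinant IMP-1 beta-lactamase | amount = 0.2 nM IMP-1, as dispensed | medium = HEPES buffer pH 7.1 with ZnSO4 and Brij 35 | times = 25 °C, 15 min preincubation, 25 min reaction | detection = plate fluorescence quenching by hydrolysis product, ex 480/em 530 nm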
The depositor's hits bear a star; i = inactive; u = inconclusive; x = not tested or not shown. Sampled rows, rich in hits. Any-hit rate of the full collection: about 1.9%.

SMILES	VIM-2 inh	p-CIP stab down	CTSL1 counter	SUMO HTRF inh	T cell HTS	IMP-1 inh
CS(=O)(=O)NCCNC(=O)c1cc(OCC(F)(F)F)ccc1OCC(F)(F)F	0	13	3	13	546	-4
O=C(N/N=C/c1ccc(Cl)cc1Cl)c1ccc2nc[nH]c2c1	-1	-2	3	x	417	8.8*
C=CC(C)(C)c1c(O)c(CC=C(C)C)c(O)c2c(=O)c3ccc(O)c(O)c3oc12	x	x	-2	x	32*	x
O=C(CSc1ncn[nH]1)N1c2ccccc2Sc2ccccc21	0	-10	3	30	362	-2
Cc1ccc(C(=O)N/C(=C\c2cccs2)C(=O)NCCCN2CCOCC2)cc1	-1	-12	-1	13	208	-3
COc1ccc(-c2cc(=O)oc3c(C)c(OCC(=O)Nc4cccnc4)ccc23)cc1	0	4	-1	0	530	6.7*
Cc1cc2ncn(S(=O)(=O)N3CCOCC3)c2cc1C	0	-2	-1	3	784	4.5*
CC1CN(S(=O)(=O)c2csc(C(=O)Nc3ccccc3)c2)CC(C)O1 (stereo not given)	-5	-3	-1	1	960	-6
COc1ccc(-c2nnc3sc(-c4ccco4)nn23)cc1OC	2	-10	0	16	275	-5
CCOc1cc(N2CCOCC2)c(OCC)cc1NC(=O)CN1C(=O)NC(C)(C2CC2)C1=O (stereo not given)	-1	2	37*	-11	141	-2
O=C(NN1C(=O)/C(=C/c2ccc(O)c([N+](=O)[O-])c2)SC1=S)c1ccccc1Cl	-1	-14	8	4	119	6.0*
CC(C)c1onc(C(=O)NCc2cccs2)c1[N+](=O)[O-]	0	8	23*	11	532	-1
CCOC(=O)[C@H]1[C@H]2COc3ccccc3[C@@H]2N2C(=O)CN(CC3CCCO3)C(=O)[C@@]12C (stereo not given in full)	x	x	x	x	205	x
CCOC(=O)c1sc2nc(C)nc(NCc3ccc(F)cc3)c2c1C	1	-19	2	7	167	-2
CC1=NN(c2ccccc2)C(=O)/C1=C\c1ccc(Oc2ccc([N+](=O)[O-])cc2[N+](=O)[O-])cc1	-2	4	-3	95*	192	-1
CC(=O)N1CCN(C(=O)COC(=O)/C=C/c2ccc(C(F)(F)F)cc2)CC1	x	x	x	x	294	x
C=CCn1c(=N)c(S(=O)(=O)c2ccc(C)c(C)c2)cc2c(=O)n3ccccc3nc21	12*	-7	-4	8	248	-1
CC(=O)N1CCC(=NNC(=O)c2cccs2)CC1	-1	7	-1	14	0.0*	-2
Cc1ccc2nc3c(cc(C(=O)NCc4ccco4)c(=N)n3Cc3ccco3)c(=O)n2c1	0	-22	19*	74*	150	-3
CC(C)(C)NC(=O)c1cccc2c1C(=O)c1ccccc1-2	5	4	0	2	355	-3
Oc1ccc(N=Cc2ccc(O)c(O)c2)cc1	-3	-21	46*	u	453	-5
O=C(N[C@H]1C/C=C\C[C@@H](CC(=O)N(CCO)Cc2ccccc2)C(=O)N2CCC[C@H]2COC1=O)OCC1c2ccccc2-c2ccccc21	x	x	x	x	345	x
O=C(CCS(=O)(=O)c1ccccc1)NCc1ccccc1	-1	-16	31*	2	474	0
CN1CCN(NC(=O)CC(C)(C)C)CC1	-3	0	2	1	351	-3
CC(=C/C(=O)O)/C=C/c1ccc(Cl)o1	2	-8	9	12	392	2
Cc1cccc(-n2c(-c3ccoc3C)n[nH]c2=S)c1	9.1*	-2	1	10	371	-1
Cc1nc2ccccc2c2oc(C(=O)N3CCC(N4CCCCC4)CC3)cc12	60*	2	0	10	281	0
Cc1ccc(C(C)C)c(OC/C(O)=C(\C#N)c2nc3ccccc3[nH]2)c1	-1	-18	-2	5	109	-4
CCCCn1c(NC(C)=O)c(C#N)c2nc3ccccc3nc21	-1	-22	2	102*	347	-3
CCOC(=O)c1c(NC(=O)Cc2ccccc2)sc2c1CC(C)(C)NC2(C)C	-1	-11	2	-4	335	-3
